Active and inactive are the calls of the source. The rule behind the calls is not given here.
What was measured:
[1] = target: T1, Bile acid receptor (Homo sapiens) (UniProt Q96RI1); experiment: Transactivation of FXR in human HepG2 cells assessed as BSEP mRNA expression at 1 uM after 8 to 16 hrs by SYBR green based qRT-PCR analysis relative to DMSO control; format: cell-based
T1 sequence (whole entry): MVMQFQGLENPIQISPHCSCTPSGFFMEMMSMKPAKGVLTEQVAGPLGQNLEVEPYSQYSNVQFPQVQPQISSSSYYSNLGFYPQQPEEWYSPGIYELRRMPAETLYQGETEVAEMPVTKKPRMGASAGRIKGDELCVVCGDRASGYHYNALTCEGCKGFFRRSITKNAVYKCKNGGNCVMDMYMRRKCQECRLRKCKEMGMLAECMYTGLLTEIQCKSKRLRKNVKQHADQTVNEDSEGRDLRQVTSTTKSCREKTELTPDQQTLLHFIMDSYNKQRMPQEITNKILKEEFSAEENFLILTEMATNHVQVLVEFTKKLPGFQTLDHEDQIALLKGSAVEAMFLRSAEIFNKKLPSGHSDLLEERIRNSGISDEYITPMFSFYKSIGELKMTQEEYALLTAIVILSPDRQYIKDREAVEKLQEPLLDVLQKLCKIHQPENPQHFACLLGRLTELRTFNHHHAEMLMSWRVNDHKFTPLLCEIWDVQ
Outline: (§1)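 HepG2 cells incubated with test compound (0.1 and 1 μM) or 0.1% DMSO for 8 or 16 h, washed in cold PBS, RNA extracted; target mRNA by SYBR Green qRT-PCR, duplicate samples, ≥4 independent experiments; comparative ΔΔCt with GAPDH reference, vehicle set as 100%.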

[2] = target: Retinoic acid receptor RXR-beta (Homo sapiens) (UniProt P28702); experiment: Transactivation of human GAL4-fused RXRbeta ligand binding domain expressed in […] cells at 10 uM after 12 to 14 hrs by dual-glo luciferase reporter gene assay; format: cell-based
Sequence of Retinoic acid receptor RXR-beta (Homo sapiens) (P28702 whole entry, the tested form may be a part): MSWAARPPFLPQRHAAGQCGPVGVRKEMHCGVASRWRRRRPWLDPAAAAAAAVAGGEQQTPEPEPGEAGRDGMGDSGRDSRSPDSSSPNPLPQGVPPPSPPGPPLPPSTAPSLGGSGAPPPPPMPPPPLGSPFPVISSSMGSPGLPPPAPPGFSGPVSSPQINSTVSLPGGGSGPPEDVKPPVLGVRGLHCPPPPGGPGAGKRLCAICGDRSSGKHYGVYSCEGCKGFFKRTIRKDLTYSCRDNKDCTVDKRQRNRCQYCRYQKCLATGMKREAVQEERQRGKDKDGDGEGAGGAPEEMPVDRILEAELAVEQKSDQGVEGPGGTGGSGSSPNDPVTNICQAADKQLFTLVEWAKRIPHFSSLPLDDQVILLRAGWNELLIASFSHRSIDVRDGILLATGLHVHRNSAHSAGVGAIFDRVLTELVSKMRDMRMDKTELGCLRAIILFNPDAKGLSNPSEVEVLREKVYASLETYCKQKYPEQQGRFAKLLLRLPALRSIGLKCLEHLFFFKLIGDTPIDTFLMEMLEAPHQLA
Outline: (§2)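 HEK293T cells in DMEM/10% FCS, Opti-MEM before Lipofectamine LTX transfection with pFR-Luc reporter, pRL-SV40 and pFA-CMV GAL4–LBD plasmid. 5 h later compound in 0.1% DMSO, Opti-MEM, overnight (12−14 h). Dual luciferase; firefly/renilla ×1000 = RLU, fold over DMSO control; triplicates, ≥3 independent repeats.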

[3] = target: Retinoic acid receptor RXR-gamma (Homo sapiens) (UniProt P48443); experiment: Transactivation of human GAL4-fused RXRgamma ligand binding domain expressed in […] cells at 10 uM after 12 to 14 hrs by dual-glo luciferase reporter gene assay; format: cell-based; outline: as §2
Sequence of Retinoic acid receptor RXR-gamma (Homo sapiens) (P48443 whole entry, the tested form may be a part): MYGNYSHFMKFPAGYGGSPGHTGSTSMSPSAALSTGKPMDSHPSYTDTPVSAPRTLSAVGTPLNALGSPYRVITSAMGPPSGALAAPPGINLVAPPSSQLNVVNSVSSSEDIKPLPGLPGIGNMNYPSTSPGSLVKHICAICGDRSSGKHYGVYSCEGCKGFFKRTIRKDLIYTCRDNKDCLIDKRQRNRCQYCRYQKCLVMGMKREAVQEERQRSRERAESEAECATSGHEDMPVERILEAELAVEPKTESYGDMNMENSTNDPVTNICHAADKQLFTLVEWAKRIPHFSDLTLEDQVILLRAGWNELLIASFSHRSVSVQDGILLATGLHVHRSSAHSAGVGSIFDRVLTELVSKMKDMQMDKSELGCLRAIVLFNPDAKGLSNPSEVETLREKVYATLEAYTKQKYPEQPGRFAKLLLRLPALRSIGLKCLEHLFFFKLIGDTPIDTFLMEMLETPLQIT

[4] = target: Retinoic acid receptor gamma (Homo sapiens) (UniProt P13631); experiment: Transactivation of human GAL4-fused RARgamma ligand binding domain expressed in […] cells at 10 uM after 12 to 14 hrs by dual-glo luciferase reporter gene assay; format: cell-based; outline: as §2
Sequence of Retinoic acid receptor gamma (Homo sapiens) (P13631 whole entry, the tested form may be a part): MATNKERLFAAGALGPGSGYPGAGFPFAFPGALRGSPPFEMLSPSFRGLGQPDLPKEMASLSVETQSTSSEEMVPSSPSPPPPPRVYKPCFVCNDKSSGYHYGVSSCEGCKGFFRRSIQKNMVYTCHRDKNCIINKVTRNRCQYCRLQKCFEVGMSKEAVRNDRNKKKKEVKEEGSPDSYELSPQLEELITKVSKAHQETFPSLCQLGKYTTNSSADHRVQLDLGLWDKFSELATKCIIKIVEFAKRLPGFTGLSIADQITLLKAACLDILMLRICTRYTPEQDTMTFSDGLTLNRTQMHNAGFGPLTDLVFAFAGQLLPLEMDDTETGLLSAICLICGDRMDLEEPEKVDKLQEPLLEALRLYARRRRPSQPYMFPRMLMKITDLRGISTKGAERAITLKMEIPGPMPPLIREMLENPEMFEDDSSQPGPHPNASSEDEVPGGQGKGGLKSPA

[5] = target: T1, Bile acid receptor (Homo sapiens); experiment: Transactivation of FXR in human HepG2 cells assessed as SHP mRNA expression at 1 uM after 8 to 16 hrs by SYBR green based qRT-PCR analysis relative to DMSO control; format: cell-based; outline: as §1
[6] = target: T2, Peroxisome proliferator-activated receptor gamma (Homo sapiens) (UniProt P37231); experiment: Transactivation of PPARgamma in human HepG2 cells assessed as CD36 mRNA expression at 10 uM after 8 to 16 hrs by SYBR green based qRT-PCR analysis relative to DMSO control; format: cell-based
T2 sequence (whole entry): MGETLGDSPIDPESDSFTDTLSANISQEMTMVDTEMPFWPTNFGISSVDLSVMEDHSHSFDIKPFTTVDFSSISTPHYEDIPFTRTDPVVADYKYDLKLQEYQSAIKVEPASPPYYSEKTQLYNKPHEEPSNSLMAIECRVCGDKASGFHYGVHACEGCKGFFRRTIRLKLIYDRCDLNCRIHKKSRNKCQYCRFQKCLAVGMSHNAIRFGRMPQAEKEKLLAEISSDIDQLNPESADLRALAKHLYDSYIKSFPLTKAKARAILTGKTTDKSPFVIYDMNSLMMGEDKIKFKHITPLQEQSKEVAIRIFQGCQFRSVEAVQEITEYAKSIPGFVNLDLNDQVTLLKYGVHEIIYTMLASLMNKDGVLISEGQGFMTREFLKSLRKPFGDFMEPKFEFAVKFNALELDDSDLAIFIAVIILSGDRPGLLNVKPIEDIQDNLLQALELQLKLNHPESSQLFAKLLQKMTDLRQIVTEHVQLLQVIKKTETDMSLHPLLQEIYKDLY
Outline: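 HepG2 cells treated 8 or 16 h with compound or 0.1% DMSO, washed in cold PBS, RNA extracted; SYBR Green qRT-PCR in duplicate, ≥4 independent experiments (n = 3 for CD36/FAM3A). ΔΔCt method with GAPDH reference; expression as % of vehicle (100%). Pioglitazone 1 μM used as positive control for the PPARγ genes.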

[7] = target: G-protein coupled bile acid receptor 1 (Homo sapiens) (UniProt Q8TDU6); experiment: Antagonist activity at TGR5 (unknown origin) at 10 uM
Sequence of G-protein coupled bile acid receptor 1 (Homo sapiens) (Q8TDU6 whole entry): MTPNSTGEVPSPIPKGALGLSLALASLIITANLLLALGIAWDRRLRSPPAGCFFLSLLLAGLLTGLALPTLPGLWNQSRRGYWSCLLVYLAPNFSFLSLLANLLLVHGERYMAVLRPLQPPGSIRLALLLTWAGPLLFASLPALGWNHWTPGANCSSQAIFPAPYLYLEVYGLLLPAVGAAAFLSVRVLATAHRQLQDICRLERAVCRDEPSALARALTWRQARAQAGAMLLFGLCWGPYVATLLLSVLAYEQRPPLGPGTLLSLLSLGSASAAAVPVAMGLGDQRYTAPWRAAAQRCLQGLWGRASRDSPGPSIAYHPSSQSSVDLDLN

MDM = experiment: Effect on IL-10 levels in LPS-stimulated primary human MDM at 0.01 uM after 16 hrs by cytometric bead array method; format: functional, cell-based
Outline: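 Blood monocytes isolated by dextran sedimentation and Nycoprep gradient, adherence-selected 1 h, differentiated with GM-CSF 10 ng/mL for 7 days plus IFNγ 10 ng/mL for last 48 h. Stimulated with LPS 100 ng/mL plus compound for 16 h; supernatant IL-10 and IL-12p70 measured by cytometric bead array flow cytometry.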

Liver = experiment: Drug metabolism in Sprague-Dawley rat liver microsomes assessed as 4-tert-butyl-N-(2-chloro-4-(methylsulfonamido)benzyl)-2-hydroxybenzamide formation at 10 uM preincubated with NADPH regenerating system for 5 mins followed by addition of liver microsomes by LC-MS/MS method; format: ADME, microsome
[8] = target: T3, Bifunctional epoxide hydrolase 2 (Homo sapiens) (UniProt P34913); details: 0.01 uM
T3 sequence (whole entry): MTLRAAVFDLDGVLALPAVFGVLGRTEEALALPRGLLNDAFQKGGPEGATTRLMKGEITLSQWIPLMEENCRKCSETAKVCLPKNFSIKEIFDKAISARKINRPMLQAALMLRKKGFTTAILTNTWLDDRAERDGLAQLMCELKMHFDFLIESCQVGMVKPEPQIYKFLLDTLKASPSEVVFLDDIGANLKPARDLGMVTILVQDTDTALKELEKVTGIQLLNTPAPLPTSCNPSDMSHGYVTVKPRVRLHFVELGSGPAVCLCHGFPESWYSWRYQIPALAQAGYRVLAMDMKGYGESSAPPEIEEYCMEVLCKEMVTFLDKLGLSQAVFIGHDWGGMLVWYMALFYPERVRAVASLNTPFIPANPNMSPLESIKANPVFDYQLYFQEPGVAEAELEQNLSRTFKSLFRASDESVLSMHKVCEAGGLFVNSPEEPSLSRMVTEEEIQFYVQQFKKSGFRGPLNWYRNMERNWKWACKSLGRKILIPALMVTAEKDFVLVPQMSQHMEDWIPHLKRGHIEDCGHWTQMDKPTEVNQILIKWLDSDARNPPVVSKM

`CC(C)(C)c1ccc(C(=O)NCc2ccc(NS(C)(=O)=O)cc2Cl)cc1` was tested, and the Activity [1] was 222%, the Activity [2] was “inactive” and the Activity [3] was “inactive”. The Activity [4] was “inactive”, the Activity [5] was 317% and the Activity [6] was 129%. For the same molecule, the inhibition [7] was “inactive”, the Activity (MDM) was “inactive” and the Drug metabolism (Liver) was “Metabolite_Notdetected”. The inhibition [8] was “inactive”.

Reference: ChEMBL document CHEMBL4017509, “A Dual Modulator of Farnesoid X Receptor and Soluble Epoxide Hydrolase To Counter Nonalcoholic Steatohepatitis” (J Med Chem, 2017)
